From paper PMC5900865 (Clinical Pharmacology in Drug Development, 2017)

Key:
[1] = system: healthy adult men and women; assay: Study 1B safety evaluation; assay type: in vivo, human
How it was run: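 Double-blind, placebo-controlled (2:1) multiple-dose study. Men received 5, 10 or 20 mg and women 5 or 10 mg, oral and fed, daily on days 1–12. Women were dosed only after that dose was assessed in men. Participants were discharged day 17, with post-study exam day 20. AEs, weight, vitals, 12-lead ECG and clinical labs were recorded. TEAE incidence, intensity and drug relationship were assessed by dose and sex versus placebo.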

CYP2A6 = conditions: cited from earlier work
CYP2C19 = conditions: cited from earlier work
healthy adult men [2] = assay: Study 1A safety evaluation; assay type: in vivo, human
How it was run: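 Randomized, double-blind, placebo-controlled study in healthy Japanese men. Single oral doses rose from 2.5 to 40 mg, doubling over 5 cohorts of 9 (2:1 drug:placebo). Each escalation followed review of safety data to day 5 and PK data to 48 h. AEs, body weight, vital signs, 12-lead ECG and haematology, chemistry, coagulation and urinalysis were recorded. TEAE incidence, intensity and drug relationship were compared with placebo.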

healthy adult men [3] = assay: Study 3 safety evaluation; assay type: in vivo, human; conditions: single 10 mg
[4] = Study 2 single-dose pharmacokinetics in elderly adults; assay type: in vivo, human; conditions: for AUC(0-inf) / Cmax / Tmax: human, plasma, oral, 10 mg; for T1/2 / Fe0–120, fraction excreted: single 10 mg; for T1/2: fasted; for Fe0–120, fraction excreted: urine 0 to 120 hours
How it was run: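 Elderly men and women (65–85 y) received a single oral 10 mg dose, fasted, in the morning. Plasma vortioxetine and metabolites were assayed by HPLC-MS/MS after liquid–liquid extraction. Urine was pooled predose and at 24-h intervals to 120 h. Parameters came from noncompartmental analysis. Below-LLOQ concentrations were entered as zero in means. Tmax is median (min–max).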

[5] = Study 3 food-effect pharmacokinetics; assay type: in vivo, human
How it was run: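 Open-label two-period crossover in healthy men given 10 mg orally on days 1 and 15, fasted or fed. Fasted dosing followed ≥10 h fasting, with water. Fed dosing came within 10 min after a high-fat breakfast (≥900 kcal, ≥35% fat) eaten within 20 min. Plasma was sampled predose to 168 h; urine was pooled to 168 h. Log-transformed Cmax/AUC were analysed by ANOVA with 90% CI of back-transformed LS mean ratios. Tmax used Wilcoxon signed-rank.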

CYP2C8 = conditions: cited from earlier work
[6] = Study 1B multiple-dose pharmacokinetics; assay type: in vivo, human
How it was run: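 Men (5, 10, 20 mg) and women (5, 10 mg) were dosed orally, fed, daily for 12 days. Plasma was sampled on day 1 predose to […]. Urine came from the 5 mg cohort predose days 1–16 then in 24-h intervals, and for 10/20 mg on day 12 at 0–24 h. Analysis was by HPLC-MS/MS and noncompartmental.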

CYP2D6 = conditions: cited from earlier work
CYP2E1 = conditions: cited from earlier work
CYP1A2 = conditions: cited from earlier work
[7] = system: elderly adult men and women; assay: Study 2 safety evaluation; assay type: in vivo, human; conditions: elderly population, single dose of 10 mg
How it was run: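 Elderly Japanese adults aged 65–85 (10 men, 10 women) were randomized 4:1, double-blind, to one oral 10 mg dose or placebo. Dosing was fasted, in the morning of day 1. Participants stayed on site days 1–5 and were discharged day 6. AEs, weight, vital signs, 12-lead ECG and haematology, chemistry, coagulation and urinalysis were recorded. TEAE incidence and intensity were compared with placebo.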

CYP2B6 = conditions: cited from earlier work
CYP2C9 = conditions: cited from earlier work
[8] = elderly women, n = 7, mean (SD)
[9] = day 12, female, 5 mg daily, n = 5, mean (SD)
[10] = day 12, female, 10 mg daily, n = 6, mean (SD)
[11] = day 12, male, 5 mg daily, n = 6, mean (SD)
[12] = day 12, male, 10 mg daily, n = 6, mean (SD)
[13] = day 12, male, 20 mg daily, n = 6, mean (SD)

Cc1ccc(Sc2ccccc2N2CCNCC2)c(C)c1 [Vortioxetine, 1‐[2‐(2,4‐dimethylphenylsulfanyl)phenyl]piperazine]
tolerated multiple dose ([1]; healthy men): up to 20 mg | tolerated multiple dose ([1]; healthy women): ≤ 10 mg | intensity of TEAEs ([1]; multiple doses, all groups): all TEAEs were mild in intensity | inhibitory or inducing effect in vitro (CYP2A6): No inhibitory or inducing effect | inhibitory or inducing effect in vitro (CYP2C19): No inhibitory or inducing effect | tolerated single dose (healthy adult men [2]; healthy men): up to 20 mg | AEs reported (healthy adult men [2]; single 40‐mg dose group): Seven AEs | safety profiles, fasted vs fed (healthy adult men [3]): no significant differences in safety profiles | AUC(0-inf) ([4]; female): 305 ng·h/mL | Cmax ([4]; female): 4.6 ng/mL | Tmax ([4]; female): 6 h | AUC(0-inf) ([4]; male): 378 ng·h/mL | Cmax ([4]; male): 4.2 ng/mL | Tmax ([4]; male): 6 h | T1/2 ([4]; elderly men, n = 8, mean (SD)): 85.2 (29.8) h | T1/2 [4, 8]: 63.5 (10.7) h | Fe0–120, fraction excreted ([4]; elderly men, n = 8, mean (SD)): 0.0 (0.0) % | Fe0–120, fraction excreted [4, 8]: 0.0 (0.0) % | Tmax ([5]; male, human, plasma, oral, 10 mg): 12 h | 90%CIs for the LS mean ratios of Cmax and AUC (fed vs fasted) ([5]; single 10 mg, no‐effect boundary 90%CI, 0.8–1.25): within the no‐effect boundary | inhibitory or inducing effect in vitro (CYP2C8): No inhibitory or inducing effect | time to reach steady state ([6]; 5‐ and 20‐mg doses in men and 10‐mg dose in women): approximately 12 days | steady state of trough plasma concentrations ([6]; 10‐mg dose in men and 5‐mg dose in women): did not reach steady state even after 12 days | clearance at 12 days ([6]; both, human, plasma, oral): 333 to 867 mL/min | CL/F ([6]; day 1, female, 5 mg daily, fed, n = 5, mean (SD)): 22.3 (19.6) L/h | CL/F ([6]; day 1, female, 10 mg daily, fed, n = 6, mean (SD)): 99.3 (104.7) L/h | CL/F ([6]; day 1, male, 5 mg daily, fed, n = 6, mean (SD)): 30.6 (9.4) L/h | CL/F ([6]; day 1, male, 10 mg daily, fed, n = 6, mean (SD)): 29.1 (12.0) L/h | CL/F ([6]; day 1, male, 20 mg daily, fed, n = 6, mean (SD)): 50.4 (17.1) L/h | CL/F ([6]; day 12, female, 5 mg daily, fed, n = 5, mean (SD)): 20.2 (9.5) L/h | R(AUC), cumulative ratio of AUC values [6, 9]: 6.0 (2.0) | R(Cmax), cumulative ratio of Cmax values [6, 9]: 5.0 (1.5) | CL/F ([6]; day 12, female, 10 mg daily, fed, n = 6, mean (SD)): 69.9 (94.8) L/h | R(AUC), cumulative ratio of AUC values [6, 10]: 5.3 (2.2) | R(Cmax), cumulative ratio of Cmax values [6, 10]: 3.9 (1.5) | CL/F ([6]; day 12, male, 5 mg daily, fed, n = 6, mean (SD)): 33.1 (10.3) L/h | R(AUC), cumulative ratio of AUC values [6, 11]: 5.2 (1.4) | R(Cmax), cumulative ratio of Cmax values [6, 11]: 4.4 (1.1) | CL/F ([6]; day 12, male, 10 mg daily, fed, n = 6, mean (SD)): 23.8 (4.4) L/h | R(AUC), cumulative ratio of AUC values [6, 12]: 6.2 (0.9) | R(Cmax), cumulative ratio of Cmax values [6, 12]: 5.1 (0.6) | CL/F ([6]; day 12, male, 20 mg daily, fed, n = 6, mean (SD)): 51.5 (16.6) L/h | R(AUC), cumulative ratio of AUC values [6, 13]: 3.9 (1.0) | R(Cmax), cumulative ratio of Cmax values [6, 13]: 3.2 (0.7) | AUC(0-t) ([6]; female, human, plasma, oral, 5 mg, AUC0–24, day 1, female, 5 mg daily, fed, n = 5, mean (SD)): 47.1 ng·h/mL | AUC(0-t) ([6]; female, human, plasma, oral, 5 mg, AUC0–24, day 12, female, 5 mg daily, fed, n = 5, mean (SD)): 284 ng·h/mL | half-life ([6]; female, human, plasma, oral, 5 mg, T1/2, day 1, female, 5 mg daily, fed, n = 5, mean (SD)): 113 h | half-life ([6]; female, human, plasma, oral, 5 mg, T1/2, day 12, female, 5 mg daily, fed, n = 5, mean (SD)): 79.8 h | AUC(0-t) ([6]; female, human, plasma, oral, 10 mg, AUC0–24, day 1, female, 10 mg daily, fed, n = 6, mean (SD)): 53.3 ng·h/mL | AUC(0-t) ([6]; female, human, plasma, oral, 10 mg, AUC0–24, day 12, female, 10 mg daily, fed, n = 6, mean (SD)): 295 ng·h/mL | half-life ([6]; female, human, plasma, oral, 10 mg, T1/2, day 1, female, 10 mg daily, fed, n = 6, mean (SD)): 34.2 h | half-life ([6]; female, human, plasma, oral, 10 mg, T1/2, day 12, female, 10 mg daily, fed, n = 6, mean (SD)): 58 h | average time to reach steady state ([6]; given a median half‐life of 67 hours): 14 days | half-life ([6]; human, plasma, oral, median half‐life, as given in the discussion): 67 h | AUC(0-t) ([6]; male, human, plasma, oral, 5 mg, AUC0–24, day 1, male, 5 mg daily, fed, n = 6, mean (SD)): 31.6 ng·h/mL | AUC(0-t) ([6]; male, human, plasma, oral, 5 mg, AUC0–24, day 12, male, 5 mg daily, fed, n = 6, mean (SD)): 163 ng·h/mL | half-life ([6]; male, human, plasma, oral, 5 mg, T1/2, day 1, male, 5 mg daily, fed, n = 6, mean (SD)): 68 h | half-life ([6]; male, human, plasma, oral, 5 mg, T1/2, day 12, male, 5 mg daily, fed, n = 6, mean (SD)): 58 h | AUC(0-t) ([6]; male, human, plasma, oral, 10 mg, AUC0–24, day 1, male, 10 mg daily, fed, n = 6, mean (SD)): 71 ng·h/mL | AUC(0-t) ([6]; male, human, plasma, oral, 10 mg, AUC0–24, day 12, male, 10 mg daily, fed, n = 6, mean (SD)): 432 ng·h/mL | half-life ([6]; male, human, plasma, oral, 10 mg, T1/2, day 12, male, 10 mg daily, fed, n = 6, mean (SD)): 65.1 h | AUC(0-t) ([6]; male, human, plasma, oral, 20 mg, AUC0–24, day 1, male, 20 mg daily, fed, n = 6, mean (SD)): 110 ng·h/mL | AUC(0-t) ([6]; male, human, plasma, oral, 20 mg, AUC0–24, day 12, male, 20 mg daily, fed, n = 6, mean (SD)): 433 ng·h/mL | half-life ([6]; male, human, plasma, oral, 20 mg, T1/2, day 1, male, 20 mg daily, fed, n = 6, mean (SD)): 44 h | half-life ([6]; male, human, plasma, oral, 20 mg, T1/2, day 12, male, 20 mg daily, fed, n = 6, mean (SD)): 56.8 h | Fe0–x, fraction excreted (VOR) ([6]; urine 0 to 24 hours (day 1), female, 5 mg daily, n = 5, mean (SD)): 0.00 (0.0) % | Fe0–x, fraction excreted (VOR) ([6]; urine 0 to 24 hours (day 1), male, 5 mg daily, n = 6, mean (SD)): 0.00 (0.0) % | Fe0–x, fraction excreted (VOR) ([6]; urine 0 to 288 hours (day 12), female, 5 mg daily, n = 5, mean (SD)): 0.0494 (0.087) % | Fe0–x, fraction excreted (VOR) ([6]; urine 0 to 288 hours (day 12), male, 5 mg daily, n = 6, mean (SD)): 0.0072 (0.018) % | inhibitory or inducing effect in vitro (CYP2D6): No inhibitory or inducing effect | inhibitory or inducing effect in vitro (CYP2E1): No inhibitory or inducing effect | inhibitory or inducing effect in vitro (CYP1A2): No inhibitory or inducing effect | safety and tolerability [7]: safe and tolerated | inhibitory or inducing effect in vitro (CYP2B6): No inhibitory or inducing effect | inhibitory or inducing effect in vitro (CYP2C9): No inhibitory or inducing effect
